Source: ChEMBL document CHEMBL1131111, “Synthesis and anti-HIV-1 activity of novel 2,3-dihydro-7H-thiazolo[3,2-a]pyrimidin-7-ones” (1998)

Columns and labels:
Type in all cases: functional
[1] = system: Human immunodeficiency virus 1; assay: Effective dose required for 50% inhibition of HIV-1 antigen production in MT-4 cultures
MT4 [2] = assay: Cytotoxic dose required to reduce the proliferation of normal uninfected MT-4 cells by 50%; details: Homo sapiens, read-out: CD50 (the source's name)
In short: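 Cytotoxicity scored as concentration-dependent inhibition of proliferation of uninfected MT-4 cells by MTT assay. Cells grown in RPMI 1640 + 10% heat-inactivated FCS. CD50 is the mean of three independent determinations.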

MT4 [3] = assay: Selectivity index is the ratio between CD50 and IC50 values of the compound
In short: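 Selectivity index calculated as CD50 (MTT, uninfected MT-4 cells) divided by ED50 (HIV-1 antigen ELISA, infected MT-4 cultures). Each value is the mean of three independent determinations.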

| Structure (SMILES) | ED50 [1] [µM] | CC50 (MT4 [2]) [µM] | SI (MT4 [3]) |
| --- | --- | --- | --- |
| CCc1c(O)nc(SCC2OCCO2)nc1Cc1cc(C)cc(C)c1 | 3 | 37 | 12 |
| COC(CSc1nc(O)c(C(C)C)c(Cc2ccccc2)n1)OC | 4 | 32 | 8 |
| CCc1c(Cc2ccccc2)n2c(nc1=O)SCC2OC (configuration not stated) | 36 | > 100 | >3 |
| CCc1c(Cc2cc(C)cc(C)c2)n2c(nc1=O)SCC2OC (configuration not stated) | 3 | > 100 | >33 |
| CCOC(CSc1nc(O)c(CC)c(Cc2cc(C)cc(C)c2)n1)OCC | 21 | > 100 | >5 |
| CCc1c(Cc2cc(C)cc(C)c2)n2c(nc1=O)SCC2CBr (configuration not stated) | 2.8 | 46 | 16 |
| C=CCSc1nc(O)c(CC)c(Cc2ccccc2)n1 | 1.5 | > 100 | >67 |
| CCc1c(Cc2cc(C)cc(C)c2)n2c(nc1=O)SCC2OCCO (configuration not stated) | 19 | > 100 | >5 |
| Cc1cn([C@H]2C[C@H](N=[N+]=[N-])[C@@H](CO)O2)c(=O)[nH]c1=O [ZIDOVUDINE] | 0.04 | 52 | 1300 |
| CCOCn1c(Cc2ccccc2)c(C(C)C)c(=O)[nH]c1=O [EMIVIRINE] | 0.005 |  | 28000 |
| CCOC1CSc2nc(=O)c(C(C)C)c(Cc3ccccc3)n21 (configuration not stated) | 100 | > 100 | >1 |
| CCc1c(O)nc(SCC(OC)OC)nc1Cc1cccc2ccccc12 | 32 | > 100 | >3 |
| C=CCSc1nc(O)c(C(C)C)c(Cc2ccccc2)n1 | 1.5 | > 100 | >67 |
| C=CCSc1nc(O)c(CC)c(Cc2cc(C)cc(C)c2)n1 | 2 | 68 | 34 |
| CCOC1CSc2nc(=O)c(CC)c(Cc3cc(C)cc(C)c3)n21 (configuration not stated) | 0.7 | > 100 | >140 |
| CCOC1CSc2nc(=O)c(CC)c(Cc3ccccc3)n21 (configuration not stated) | 46 | > 100 | >2 |
